Key:
[1] = Drug metabolism in sandwich-cultured rat hepatocytes treated with 10 uM DB868 after 4 hrs of incubation by HPLC-MS/MS analysis; format: ADME, cell-based, Hepatocyte
Procedure, shortened: (§1)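 Sandwich-cultured hepatocytes were used on day 5 (human) or day 4 (rat) and rinsed with warm phenol-red-free DMEM. They were then exposed to 10 µM DB868 (0.1–0.2% DMSO) at 37°C. Medium and methanol/water cell lysates were collected at 0.5, 2, 4 and 24 h. Analytes were quantified by HPLC/MS/MS with deuterated internal standards; protein by Bradford. Replicates: 6 (human) or 4 (rat).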

[2] = test system: Liver microsome; experiment: Prodrug conversion in rat liver microsomes assessed as elution time treated with 10 uM DB868 after 180 mins incubation by HPLC-UV chromatography; format: ADME; details: 3 h
Procedure, shortened: (§2)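 HLM or RLM (0.5 mg/mL) were incubated in triplicate in 100 mM phosphate pH 7.4 with 10 mM MgCl2 and an NADPH-regenerating system (1 mM NADP+, glucose 6-phosphate, G6PDH). DB868 was 10 µM. Sampled up to 180 min. Prodrug and metabolites were measured by HPLC-UV at 359 nm and expressed relative to initial prodrug; DB829 LLOQ 50 nM.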

[3] = Drug metabolism in sandwich-cultured human hepatocytes treated with 10 uM DB868 after 24 hrs of incubation by HPLC-MS/MS analysis; format: ADME, cell-based, Hepatocyte; procedure, shortened: as §1
[4] = test system: Liver microsome; experiment: Prodrug conversion in human liver microsomes assessed as elution time treated with 10 uM DB868 after 180 mins incubation by HPLC-UV chromatography; format: ADME; details: 3 h; procedure, shortened: as §2
[5] = Drug metabolism in sandwich-cultured human hepatocytes treated with 10 uM DB868 after 4 hrs of incubation by HPLC-MS/MS analysis; format: ADME, cell-based, Hepatocyte; procedure, shortened: as §1
[6] = Drug metabolism in sandwich-cultured rat hepatocytes treated with 10 uM DB868 after 24 hrs of incubation by HPLC-MS/MS analysis; format: ADME, cell-based, Hepatocyte; procedure, shortened: as §1
[7] = molecular target: T1, Cytochrome P450 1A2 (Rattus norvegicus, UniProt P04799); experiment: Drug metabolism in rat recombinant CYP1A2 treated with at 5 uM DB868 after 180 mins incubation by HPLC-UV chromatography; format: ADME; details: recombinant enzyme, 15 min, in the assay text read “15 mins” for “180 mins”
T1 sequence (P04799 whole entry): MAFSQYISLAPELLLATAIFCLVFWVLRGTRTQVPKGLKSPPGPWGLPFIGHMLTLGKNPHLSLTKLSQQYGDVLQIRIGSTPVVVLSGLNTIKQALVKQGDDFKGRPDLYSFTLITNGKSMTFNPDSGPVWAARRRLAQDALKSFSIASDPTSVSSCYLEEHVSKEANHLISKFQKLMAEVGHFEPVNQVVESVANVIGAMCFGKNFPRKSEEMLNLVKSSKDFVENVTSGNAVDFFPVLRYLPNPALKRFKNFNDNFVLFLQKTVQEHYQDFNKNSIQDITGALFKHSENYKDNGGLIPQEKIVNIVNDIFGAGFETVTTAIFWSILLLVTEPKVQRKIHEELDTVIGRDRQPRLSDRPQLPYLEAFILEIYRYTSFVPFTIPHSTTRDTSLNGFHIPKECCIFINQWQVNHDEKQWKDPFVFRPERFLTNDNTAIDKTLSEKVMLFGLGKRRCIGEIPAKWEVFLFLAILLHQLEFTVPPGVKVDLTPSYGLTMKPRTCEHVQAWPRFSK
Procedure, shortened: (§3)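 Insect-cell-expressed human or rat P450 (with NADPH-P450 reductase, some also with cytochrome b5) at 0.1 pmol/µL in 100 mM potassium phosphate pH 7.4 with 10 mM MgCl2. DB868 (for M1) or M1 (for M2) was added at 5 µM (0.5% DMSO) and started with 2 mM NADPH. Stopped after 15 min with ice-cold acetonitrile, then HPLC-UV. Duplicate incubations.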

[8] = molecular target: T2, Cytochrome P450 1A2 (Homo sapiens, UniProt P05177); experiment: Activity at human recombinant CYP1A2-mediated drug metabolism treated with 5 uM DB868 after 180 mins incubation by HPLC-UV chromatography; format: ADME; details: recombinant enzyme, 15 min, in the assay text read “15 mins” for “180 mins”; procedure, shortened: as §3
T2 sequence (P05177 whole entry): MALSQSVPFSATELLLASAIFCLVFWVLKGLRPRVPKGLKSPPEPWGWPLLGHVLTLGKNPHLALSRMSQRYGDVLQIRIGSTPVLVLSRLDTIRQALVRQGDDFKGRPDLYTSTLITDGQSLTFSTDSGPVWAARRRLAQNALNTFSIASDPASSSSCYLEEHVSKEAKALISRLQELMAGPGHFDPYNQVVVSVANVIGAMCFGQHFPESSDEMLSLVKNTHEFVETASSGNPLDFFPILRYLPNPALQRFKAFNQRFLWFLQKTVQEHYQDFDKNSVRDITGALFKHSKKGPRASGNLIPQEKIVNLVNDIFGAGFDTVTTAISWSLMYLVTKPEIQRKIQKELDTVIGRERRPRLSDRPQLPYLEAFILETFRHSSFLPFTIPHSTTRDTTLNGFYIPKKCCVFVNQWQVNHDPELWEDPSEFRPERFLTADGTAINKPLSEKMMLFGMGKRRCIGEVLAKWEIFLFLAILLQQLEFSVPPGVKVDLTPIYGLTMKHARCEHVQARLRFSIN

[9] = test system: Liver microsome; experiment: Drug level in human liver microsomes treated with 10 uM DB868 prodrug after 180 mins incubation by HPLC-UV chromatography relative to initial prodrug concentration; format: ADME; details: 3 h; procedure, shortened: as §2
[10] = test system: Liver microsome; experiment: Prodrug conversion in rat liver microsomes treated with 10 uM DB868 after 180 mins incubation by HPLC-UV chromatography; format: ADME; details: 3 h; procedure, shortened: as §2
[11] = Ratio of drug metabolism in sandwich-cultured human hepatocytes to drug metabolism in sandwich-cultured rat hepatocytes treated with 10 uM DB868 after 24 hrs of incubation by HPLC-MS/MS analysis
[12] = test system: Liver microsome; experiment: Drug metabolism in human liver microsomes assessed as (3Z,3'Z)-6,6'-(furan-2,5-diyl)bis(N'-hydroxynicotinimidamide) formation measured per mg of protein by HPLC-MS/MS analysis; format: ADME
Procedure, shortened: (§4)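 M2 formation kinetics: HLM (0.5 mg/mL) with M1 at 0.1–25 µM in phosphate pH 7.4 with MgCl2, started with 2 mM NADPH. Run 5 min in triplicate under initial-rate conditions. Quantified by HPLC/MS/MS and fitted to the Hill equation (S50, Vmax, n).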

[13] = molecular target: T3, Cytochrome P450 3A4 (Homo sapiens, UniProt P08684); experiment: Activity at human recombinant CYP3A4-mediated drug metabolism treated with 5 uM DB868 after 180 mins incubation by HPLC-UV chromatography; format: ADME; details: recombinant enzyme, 15 min, in the assay text read “15 mins” for “180 mins”; procedure, shortened: as §3
[14] = molecular target: T4, Cytochrome P450 4F2 (Homo sapiens, UniProt P78329); experiment: Activity at human recombinant CYP4F2-mediated drug metabolism treated with 5 uM DB868 […] by HPLC-UV chromatography; format: ADME; details: recombinant enzyme, 3 h
T4 sequence (P78329 whole entry): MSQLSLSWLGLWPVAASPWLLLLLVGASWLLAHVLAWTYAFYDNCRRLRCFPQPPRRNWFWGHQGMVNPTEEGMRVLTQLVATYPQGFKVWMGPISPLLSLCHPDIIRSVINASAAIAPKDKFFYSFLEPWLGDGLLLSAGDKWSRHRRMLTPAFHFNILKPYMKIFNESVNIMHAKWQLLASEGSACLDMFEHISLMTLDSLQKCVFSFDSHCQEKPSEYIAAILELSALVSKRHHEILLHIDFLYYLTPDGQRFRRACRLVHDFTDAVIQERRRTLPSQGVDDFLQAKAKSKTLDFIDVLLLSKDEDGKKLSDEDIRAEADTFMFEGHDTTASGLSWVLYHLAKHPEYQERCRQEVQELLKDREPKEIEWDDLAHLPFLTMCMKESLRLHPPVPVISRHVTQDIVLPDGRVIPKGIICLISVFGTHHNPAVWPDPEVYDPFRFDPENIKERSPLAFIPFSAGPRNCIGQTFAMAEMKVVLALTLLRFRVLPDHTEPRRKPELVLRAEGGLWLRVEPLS

[15] = molecular target: T3, Cytochrome P450 3A4; experiment: Drug metabolism in human recombinant CYP3A4 treated with at 5 uM DB868 after 15 mins incubation by HPLC-UV chromatography; details: recombinant enzyme
[16] = test system: Liver microsome; experiment: Drug metabolism in human liver microsomes assessed as (3Z,3'Z)-6,6'-(furan-2,5-diyl)bis(N'-hydroxynicotinimidamide) formation measured by HPLC-MS/MS analysis; format: ADME; procedure, shortened: as §4
[17] = molecular target: T5, Cytochrome P450 4F1 (Rattus norvegicus, UniProt P33274); experiment: Drug metabolism in rat recombinant […] treated with at 5 uM DB868 after 180 mins incubation by HPLC-UV chromatography; format: ADME; details: recombinant enzyme, 3 h
T5 sequence (P33274 whole entry): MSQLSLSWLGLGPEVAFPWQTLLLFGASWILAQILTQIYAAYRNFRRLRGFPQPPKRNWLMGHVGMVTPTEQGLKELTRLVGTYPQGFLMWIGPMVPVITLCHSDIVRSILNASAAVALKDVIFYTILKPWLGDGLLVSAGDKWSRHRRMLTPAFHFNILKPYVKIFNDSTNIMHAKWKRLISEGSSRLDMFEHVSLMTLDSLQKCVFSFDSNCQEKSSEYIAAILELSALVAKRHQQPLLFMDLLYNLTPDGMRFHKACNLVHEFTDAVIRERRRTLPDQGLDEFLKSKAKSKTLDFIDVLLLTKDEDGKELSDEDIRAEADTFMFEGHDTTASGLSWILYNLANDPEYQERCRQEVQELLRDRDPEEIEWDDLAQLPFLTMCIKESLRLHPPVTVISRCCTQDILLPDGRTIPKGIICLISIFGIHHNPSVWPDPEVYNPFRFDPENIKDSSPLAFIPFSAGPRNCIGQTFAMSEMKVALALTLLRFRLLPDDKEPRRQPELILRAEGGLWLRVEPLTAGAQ

T3 sequence (P08684 whole entry): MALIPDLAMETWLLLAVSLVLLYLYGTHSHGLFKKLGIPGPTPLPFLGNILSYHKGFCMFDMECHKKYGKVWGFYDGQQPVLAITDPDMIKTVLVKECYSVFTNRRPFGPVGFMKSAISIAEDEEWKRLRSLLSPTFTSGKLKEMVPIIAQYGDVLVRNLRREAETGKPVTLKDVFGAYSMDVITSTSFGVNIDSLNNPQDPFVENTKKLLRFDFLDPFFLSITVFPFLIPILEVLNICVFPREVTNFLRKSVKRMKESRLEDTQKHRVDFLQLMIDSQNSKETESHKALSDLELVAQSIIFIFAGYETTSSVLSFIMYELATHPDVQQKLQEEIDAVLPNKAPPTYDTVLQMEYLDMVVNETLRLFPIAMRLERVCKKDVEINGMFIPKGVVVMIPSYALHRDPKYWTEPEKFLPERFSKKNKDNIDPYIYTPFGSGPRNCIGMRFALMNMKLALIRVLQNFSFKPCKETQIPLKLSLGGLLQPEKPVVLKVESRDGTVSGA

| SMILES | Drug metabolism [1] | Retention_time [2] | Drug metabolism [3] | Retention_time [4] | Drug metabolism [5] | Drug metabolism [6] | Drug metabolism [7] | Drug metabolism [8] | Drug metabolism [9] | Drug metabolism [10] | Ratio [11] | Vmax [12] | Drug metabolism [13] | Drug metabolism [14] | Drug metabolism [15] | S50 [16] | Drug metabolism [17] |
| --- | --- | --- | --- | --- | --- | --- | --- | --- | --- | --- | --- | --- | --- | --- | --- | --- | --- |
| N=C(NO)c1ccc(-c2ccc(-c3ccc(C(=N)NO)cn3)o2)nc1 | – | 10.5 min | metabolite_detected | 10.5 min | metabolite_detected | – | metabolite_detected | metabolite_detected | – | – | – | – | – | – | – | – | – |
| CO/N=C(/N)c1ccc(-c2ccc(-c3ccc(/C(N)=N/O)cn3)o2)nc1 | metabolite_detected | 14.5 min | – | 14.5 min | metabolite_detected | – | metabolite_detected | metabolite_detected | – | – | – | 180 pmol/min | metabolite_detected | metabolite_detected | metabolite_detected | 18 µM | metabolite_detected |

Other lines, results leading:

| Drug metabolism [1] | Retention_time [2] | Drug metabolism [3] | Retention_time [4] | Drug metabolism [5] | Drug metabolism [6] | Drug metabolism [7] | Drug metabolism [8] | Drug metabolism [9] | Drug metabolism [10] | Ratio [11] | Vmax [12] | Drug metabolism [13] | Drug metabolism [14] | Drug metabolism [15] | S50 [16] | Drug metabolism [17] | SMILES |
| --- | --- | --- | --- | --- | --- | --- | --- | --- | --- | --- | --- | --- | --- | --- | --- | --- | --- |
| metabolite_detected | 12.3 min | metabolite_detected | 12.3 min | metabolite_detected | metabolite_detected | – | – | – | – | – | – | – | – | – | – | – | CO/N=C(\N)c1ccc(-c2ccc(-c3ccc(C(=N)N)cn3)o2)nc1 |
| – | 8.3 min | – | 8.3 min | – | – | – | – | – | – | – | – | – | – | – | – | – | N=C(N)c1ccc(-c2ccc(-c3ccc(/C(N)=N/O)cn3)o2)nc1 |
| – | – | metabolite_detected | 5.8 min | – | metabolite_detected | – | – | metabolite_detected | metabolite_not_detected | 7800 | – | – | – | – | – | – | Cl.N=C(N)c1ccc(-c2ccc(-c3ccc(C(=N)N)cn3)o2)nc1 |

From ChEMBL document CHEMBL3525966, “Compartmental and enzyme kinetic modeling to elucidate the biotransformation pathway of a centrally acting antitrypanosomal prodrug” (Drug Metab Dispos, 2013)
